From ChEMBL document CHEMBL1154340, “Biphenyls from Berberis koreana” (J Nat Prod, 2009)

Key:
[1] = system: A549; assay: Cytotoxicity against human A549 cells by SRB assay; type: functional, cell-based
[2] = system: SK-OV-3; assay: Cytotoxicity against human SKOV3 cells by SRB assay; type: functional, cell-based
[3] = system: SK-MEL-2; assay: Cytotoxicity against human SK-MEL-2 cells by SRB assay; type: functional, cell-based
[4] = system: HCT-15; assay: Cytotoxicity against human HCT15 cells by SRB assay; type: functional, cell-based
[5] = system: BV-2; assay: Antiinflammatory activity in mouse BV2 cells assessed as effect on LPS-stimulated nitrite accumulation after 24 hrs by Griess reagent method; type: functional, cell-based; conditions: BV-2, 24 h
Procedure, shortened: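 Nitrite, the stable NO oxidation product, measured in culture supernatant by Griess reaction: 50 µL supernatant mixed with equal volume of reagent (1% sulfanilamide, 0.1% N-1-naphthylethylenediamine dihydrochloride in 5% phosphoric acid). Absorbance at 540 nm read after 10 min. Sodium nitrite standard used for quantitation. L-NMMA served as positive control. IC50 values reported.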

[6] = Cytotoxicity against mouse BV2 cells by MTT assay; type: cell-based; conditions: bv-2
Procedure, shortened: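 Viability of the same cultures determined by MTT (3-[4,5-dimethylthiazol-2-yl]-2,5-diphenyltetrazolium bromide) assay.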

| SMILES | IC50 [1] [µM] | IC50 [2] [µM] | IC50 [3] [µM] | IC50 [4] [µM] | IC50 [5] [µM] | Activity [6] |
| --- | --- | --- | --- | --- | --- | --- |
| COc1cc(OC)cc(-c2ccccc2O)c1 | > 10 | > 10 | > 10 | > 10 | 32.1 |  |
| COc1cc2c(oc3cccc(O)c32)c(OC)c1O | > 10 | > 10 | > 10 | > 10 |  |  |
| COc1cc(O)cc(-c2ccccc2)c1 | > 10 | > 10 | > 10 | > 10 |  |  |
| COc1cc(-c2ccccc2O)cc(OC)c1OC | > 10 | > 10 | > 10 | > 10 | 50.6 |  |
| COc1cc(-c2ccccc2O)cc(OC)c1O | > 10 | > 10 | > 10 | > 10 |  |  |
| COc1cc(-c2ccccc2)cc(OC)c1OC [METHOXY AUCUPARIN] | > 10 | > 10 | > 10 | > 10 | 21.9 |  |
| COc1cc2c(oc3ccccc32)c(OC)c1O [ERIOBOFURAN] | > 10 | > 10 | > 10 | > 10 |  |  |
| COc1cc(OC)cc(-c2ccccc2)c1 | > 10 | > 10 | > 10 | > 10 |  |  |
| COc1cc(-c2ccccc2)cc(Oc2c(OC)cc([C@@H](O)[C@H](O)CO)cc2OC)c1O [BERBEKORIN A] | 8.2 |  | 4.4 | 7 |  | Toxic |
| COc1ccc2c(oc3c(OC)c(OC)c(O)cc32)c1O | > 10 | > 10 | > 10 | > 10 | 33 |  |
| COc1cc(-c2ccccc2)cc(O)c1O | > 10 | > 10 | > 10 | > 10 |  |  |
| COc1cc(OC)cc(-c2ccc(O)cc2)c1 | > 10 | > 10 | > 10 | > 10 |  |  |
| COc1cc(-c2ccccc2)cc(OC)c1O [AUCUPARIN] | > 10 | > 10 | > 10 | > 10 |  |  |
| COc1cc2c(oc3cc(O)ccc32)c(OC)c1O | > 10 | > 10 | > 10 | > 10 |  |  |
